Bioassay records: PubChem, several laboratories
p-CIP stab down = p/CIP-EGFP fusion destabilizers, primary screen, fluorescence, F442A cells. AID 1984, 2009. 16 h. 290,000 compounds, 0.01% hits. decrease of EGFP signal, % at 10 µM;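 active = EGFP signal decrease of at least 30% at 10 µM or well 3 SD below plate mean, unless failing retest; inactive = the rest, including hits failing retest or dose response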
core dimer inh = inhibitors of HCV core protein dimerization, primary screen, biochemical, TR-FRET, high-throughput; TR-FRET GST/Flag-core106 dimerization, 1536-well; inhibition, % at 5 µM; 300,000 compounds, 0.33% hits;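 active = inhibition above the mean of all tested compounds plus 3 SD, set per screening campaign, cut at about 45% in these data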
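System – GST-tagged and Flag-tagged HCV core protein residues 1-106 · Repeats – one well for each compound · Technique – TR-FRET 671 and 617 nm emission · Doses – one concentration, 5 µM, in 0.5% DMSO · Times – 4 h, 22.5 °C incubation · Also added – Eu donor and XL665 acceptor anti-tag antibodies · Measure – percent inhibition of core106 dimerization signal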
DNA FID counter-1 = compounds displacing fluorescent DNA intercalator, primary screen, artefact control for HCV NS3 helicase inhibitor project, biochemical, FID fluorescence; DNA fluorescent intercalator displacement; inhibition, % at 7.9 µM; 290,000 compounds, 0.17% hits; AID 1845, 2009;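 also: 0% = vehicle and 100% = reference compound; higher means more ethidium bromide displaced from hairpin DNA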
GPR7 antag = GPR7 receptor antagonists, primary screen, cell-based, fluorescence, single concentration. Neuropeptides B/W receptor type 1 (Homo sapiens), P48145. GPR7-expressing cells, fluorescence antagonist assay. inhibition, % at 4.4 µM. 290,000 compounds, 1.1% hits. AID 1861, 2009; in the data active = inhibition above about 16%, passing the limit was not always enough;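 also: cells stimulated with the agonist NPW; 0% = agonist with vehicle and 100% = vehicle without agonist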
Target sequence (P48145 whole entry, looked up): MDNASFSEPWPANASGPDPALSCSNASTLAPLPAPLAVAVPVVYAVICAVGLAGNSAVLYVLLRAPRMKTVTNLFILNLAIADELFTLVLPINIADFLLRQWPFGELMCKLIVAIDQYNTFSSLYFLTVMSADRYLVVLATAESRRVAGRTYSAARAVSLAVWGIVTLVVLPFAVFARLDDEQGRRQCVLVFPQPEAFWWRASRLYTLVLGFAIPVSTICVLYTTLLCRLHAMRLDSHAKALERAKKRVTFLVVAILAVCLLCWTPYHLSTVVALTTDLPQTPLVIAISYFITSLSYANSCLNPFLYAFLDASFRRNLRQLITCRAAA
HCV NS3 hel inh = inhibitors of HCV NS3 helicase, primary screen, biochemical, Cy5 molecular beacon fluorescence. 290,000 compounds, 0.56% hits. Hepatitis C virus NS3 helicase. AID 1800, 2009. NS3 helicase DNA unwinding. inhibition, % at 10.9 µM;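 active = inhibition above the mean of all tested compounds plus 3 SD, set per campaign, cut at about 35% in these data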;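 also: 0% = DMSO wells and 100% = thioflavine S control wells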
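Material: hepatitis C virus NS3 helicase domain fragment enzyme; measured by: Cy5 fluorescence, 0 and 60 min reads; control set: DMSO and thioflavine S; incubation: 60 min unwinding reaction at 25 °C after ATP addition; read-out basis: % inhibition from 60/0 min fluorescence ratio, DMSO 0%, thioflavine S 100%; repeats: singlicate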
NS3 hel confirm = HCV NS3 helicase inhibitors, retest, confirmation, biochemical, Cy5 molecular beacon fluorescence, triplicate | inhibition, % at 10.9 µM | 1,600 compounds, 31% hits | shares compounds with HCV NS3 hel inh | NS3 helicase DNA unwinding;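 active = inhibition above the mean of all tested compounds plus 3 SD, cutoff set per campaign, cut at about 36% in these data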
DNA FID counter-2 = compounds displacing fluorescent DNA intercalator, artefact control for HCV NS3 helicase inhibitor project, biochemical, FID fluorescence, triplicate; inhibition, % at 7.9 µM; shares compounds with HCV NS3 hel inh; 1,600 compounds, 4% hits; DNA fluorescent intercalator displacement;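 also: 0% = vehicle and 100% = reference compound; higher means more displacement of ethidium bromide from the DNA hairpin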
DNA FID DR = compounds displacing fluorescent intercalator from DNA, dose response, counter-screen for HCV NS3 helicase inhibitor project, biochemical, fluorescence. shares compounds with HCV NS3 hel inh. fluorescent intercalator displacement from DNA. IC50, µM. 120 tested, under 10 active. AID 2172, 2009; call rule not given here
An asterisk follows results filed as active; . = no result given. An excerpt weighted towards active compounds, which were near 1.9% of everything screened. Rule as the data show it, unless noted: active = inhibition above about 37%; inactive = the rest.

SMILES | p-CIP stab down | core dimer inh | DNA FID counter-1 | GPR7 antag | HCV NS3 hel inh | NS3 hel confirm | DNA FID counter-2 | others
C/C(=N/NC(=O)CNC(=O)c1cccnc1)c1ccc([N+](=O)[O-])cc1 | -1 | 2 | 4 | -7 | 7 | . | .
COc1c(N2CCN(C(=S)NCc3ccccc3)C(C)C2)c(F)cc2c(=O)c(C(=O)O)cn(C3CC3)c12 (configuration not stated) | -16 | 19 | -14 | 5 | 40* | 42* | -21 | DNA FID DR=>79
COC(=O)C1=C(CS(=O)(=O)c2ccccc2)NC(=O)NC1c1ccccc1 (configuration not stated) | -3 | 2 | -13 | 2 | 11 | . | .
COc1cccc(C2C(C#N)=C(N)OC3=C2C(=O)CC(c2ccco2)C3)c1OCc1ccc(F)cc1 (configuration not stated) | -16 | 57* | -26 | 1 | 39* | 64* | -3 | DNA FID DR=>79
O=C(/C(=N/N=C/c1ccc(O)c(O)c1O)c1ccccc1)c1ccccc1 | -25 | 33 | -16 | -6 | 49* | 1 | 27
O=C(Cc1c(F)cccc1Cl)N/N=C/c1cccnc1 | -9 | . | -8 | -10 | 5 | . | .
CCOC(=O)Cc1csc(N/N=C\c2ccc(N(C)C)cc2)n1 | -10 | 18 | -20 | 1 | 50* | -16 | 2
O=C(N/N=C/c1cccn1-c1ccc([N+](=O)[O-])cc1)c1cccnc1 | -15 | 19 | -15 | -9 | 65* | 1 | -3
O=S(=O)(Nc1ccc(F)cc1)N1CCOCC1 | -6 | -12 | -4 | -2 | 7 | . | .
CC1CCc2c(sc(NC(=O)CSc3nnc(-c4ccccc4)o3)c2C#N)C1 (configuration not stated) | -6 | 1 | -11 | -7 | 47* | 1 | 6
Oc1ccc(/C=N/N=C(c2ccccc2)c2ccccc2)c(O)c1O | -16 | 3 | -23 | -5 | 52* | -22 | 21
C#CCSC1=C(C#N)C(c2cccs2)C(C(=O)OCC)=C(C)N1 (configuration not stated) | -40 | 31 | -19 | 0 | 46* | -6 | -6
COc1ccc(C(=O)c2coc3c2C(=O)C(=O)c2ccccc2-3)cc1 | 4 | -1 | -9 | 13 | 41* | -8 | -3
CN1CCN(c2ccccc2NC(=O)c2ccc(OCc3ccccc3)cc2)CC1 | -10 | -5 | 11 | 4 | -81 | . | .
COCCCN1C(=O)C(=O)/C(=C(/O)c2ccc(S(=O)(=O)N3CCCCC3)cc2)C1c1ccc(F)cc1 (configuration not stated) | -14 | 3 | -49 | 9 | 44* | -4 | -29
CCOC(=O)C1=C(O)/C(=C\c2ccc(CNC(=O)C(=O)Nc3ccccc3)o2)N=C1C | -20 | 14 | -11 | -3 | 40* | 31 | -8
Cc1cc(=O)oc2cc(OCC(O)Cn3ccnc3)ccc12 (configuration not stated) | -6 | -3 | -2 | -11 | -7 | . | .
Cc1ccc(C(=O)C2=C(O)C(=O)N(Cc3ccccc3)C2c2cccnc2)o1 (configuration not stated) | -7 | 4 | -15 | -20 | -1 | . | .
O=C1NN(c2ccccc2)C(=O)/C1=C\c1ccccc1OCC(=O)N1CCOCC1 | -6 | 0 | -23 | -15 | 49* | -16 | 0
Cc1ccc(-c2cc(-c3ccc(F)cc3)c(C#N)c(N)n2)o1 | -10 | 31 | -2 | -6 | 8 | . | .
CCCCC(=O)Nc1cc(N(C)C)nc2ccccc12 | 6 | -5 | 24 | 14 | -7 | . | .
CCC(CO)NCc1ccc(OCC(=O)Nc2cccc(C(F)(F)F)c2)c(OC)c1 (configuration not stated) | -3 | 3 | 19 | 6 | -13 | . | .
O=C1CCC(C(=O)O)N1 (configuration not stated) | -7 | 1 | 1 | 4 | -11 | . | .
CC1(C)Cc2c(cnn2-c2ccccc2)C(NC(=O)CCN2CCCC2=O)C1 (configuration not stated) | -6 | -7 | -12 | 8 | -5 | . | .
COc1cccc(CN2CCN(Cc3cccc(Oc4ccccc4)c3)CC2)c1OC | -7 | -3 | 11 | -7 | -80 | . | .
SMILES | p-CIP stab down | core dimer inh | DNA FID counter-1 | GPR7 antag | HCV NS3 hel inh | NS3 hel confirm | DNA FID counter-2 | others
O=C(CN1C(=O)NC2(CCc3ccccc32)C1=O)c1c[nH]c2ccccc12 (configuration not stated) | . | 9 | . | . | . | . | .
Cc1cccn2cc(-c3ccc4c(c3)NC(=O)CO4)nc12 | 4 | -5 | -10 | -6 | 3 | . | .
COC(=O)c1ccc(N2NC(=O)/C(=C/c3cc(OC)c(O)c(OC)c3)C2=O)cc1 | 0 | -2 | 4 | -12 | 61* | 17 | 13
Cc1cc(O)c(C(=O)/C=C/c2ccccc2Br)c(=O)o1 | -9 | 13 | -33 | 4 | 48* | 17 | 7
CCCCNC(=O)COC(=O)c1c2c(nc3ccccc13)/C(=C/c1cccs1)CC2 | -7 | 33 | -12 | -5 | 38* | -12 | -6
CCOc1cc2c3c(c1)C(C)=CC(C)(C)N3C(=O)C2=O | -2 | 0 | 7 | 16 | -1 | . | .
COc1cccc(Cn2cc(C)cc(NC(=O)NCc3ccccc3)c2=O)c1 | -3 | 3 | -29 | 10 | 40* | -3 | -15
O=C(NCC1CCCN1S(=O)(=O)c1ccccc1)C(=O)NC1CC1 (configuration not stated) | . | -1 | . | . | . | . | .
NS(=O)(=O)c1ccc(CCNC(=O)c2ccc(Cl)s2)cc1 | -1 | 0 | -7 | -7 | 9 | . | .
Cc1nn(Cc2ccc(Cl)cc2)c(C)c1NC(=O)c1noc2c1CCc1ccccc1-2 | -9 | 27 | -17 | -4 | 57* | -15 | -43
CCOc1cc(/C=C2\SC(=Nc3ccccc3)N(c3ccccc3)C2=O)ccc1OCC(=O)O | -23 | 12 | -7 | -17 | 4 | . | .
COc1ccc(C2=NN(C(=O)CCCC(=O)O)C(c3cn(-c4ccccc4)nc3-c3ccccc3)C2)cc1 (configuration not stated) | -11 | 25 | -18 | -12 | 46* | 43* | -16
COc1ccc(CCNC(=O)c2ccc3c(c2)NC(=O)C(CSCc2cc(C)ccc2C)N3)cc1OC (configuration not stated) | -5 | 44 | -25 | -2 | 17 | . | .
